From paper PMC6447837 (Cancer Science, 2019)

Experiments:
Bxpc‐3 xenograft = experiment: Subcutaneous xenograft model; format: in vivo, NOD‐SCID mice; conditions: Bxpc‐3 model
How it was run: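 Female NOD‑SCID mice bearing s.c. right‑flank tumors (5 × 10⁶–1 × 10⁷ cells injected) were randomized at 100–200 mm³ (6–7 per group). They received test compound in 25% PEG400/5% DMSO/water by oral gavage once daily for 18 days, or vehicle. Tumors were measured by caliper every 3 days, with volume = length × width² × 0.5.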

KG‐1a = experiment: MTT antiviability assay; format: cell-based; conditions: Homo sapiens, 72 h
HCC1937 = conditions: HCC1937, Triple negative breast cancer; mean ± SD; ref Zhang et al (2016) 35; cited from earlier work
CFPAC = experiment: MTT antiviability assay; format: cell-based; conditions: Homo sapiens, 72 h

Cc1ccc(NC(=O)c2ccc(C)c(C(F)(F)F)c2)cc1C#Cc1nn(C2CCC(O)CC2)c2ncnc(N)c12 (centres unmarked) [LY‐1816, N‐(3‐((4‐amino‐1‐(4‐hydroxycyclohexyl)‐1H‐pyrazolo[3,4‐d]pyrimidin‐3‐yl)ethynyl)‐4‐methylphenyl)‐4‐methyl‐3‐(trifluoromethyl)benzamide]
tumor‐inhibition rate (Bxpc‐3 xenograft; 40 mg/kg daily, orally, 18 days): > 90%
antitumor activity (Bxpc‐3 xenograft; LY‐1816 20 or 40 mg/kg/d p.o., dasatinib 40 mg/kg/d p.o., gemcitabine 80 mg/kg once a week): dose‐dependent tumor inhibitory activities
IC50 (KG‐1a): > 10000 nM
IC50 (HCC1937): 455 ± 87 nM
IC50 (CFPAC): 96 ± 60 nM
